Results from different studies.
Compare with care: the assays were run in different laboratories.
Effect on: cell growth or viability

Compound | cell line | test | conditions | IC50
CCCCc1ccc2[nH]c(NC(=O)OC)nc2c1 | HN-6 |  | 72 h | 0.126 µM
CN1CCN(c2ccc3nc(-c4c(N)c5c(F)cccc5[nH]c4=O)[nH]c3c2)CC1 | RT-112 | MTT | 5 days | 0.2 µM
COc1cccc(Oc2ccccc2NC(=O)CNC(=O)c2cccc3ccccc23)c1 | SK-N-DZ |  |  | 0.288 µM
COc1ccc2[nH]cc(S(C)(=O)=Nc3cc(OC)c(OC)c(OC)c3)c2c1 (centres unmarked) | C4-2 | MTT | 48 h | > 40 µM
COc1ccc2c(c1OC)C(=O)O[C@@H]2[C@H]1c2c(cc3c(c2OC)OCO3)CCN1C | HN-6 |  | 72 h | 16.3 µM
O=C(NCCc1c[nH]c2ccccc12)C(=O)c1c[nH]c2ccc(Br)cc12 | C4-2 | MTT |  | > 100 µM
O=C1NCCc2[nH]c(-c3ccncc3)cc21 | LOX IMVI |  |  | 3.58 µM
O=C1c2cccc(O)c2C(=O)c2c(O)cc(CO)cc21 | HK-2 | MTT | 24 h | > 500 µM
CN(C)CC[C@@H](c1ccc(Cl)cc1)c1ccccn1 | HN-6 |  | 72 h | > 20 µM
COC(=O)CN=c1scc(-c2ccccc2)n1-c1ccccc1C | Panc 02.03 | MTT | 72 h | > 100 µM
COc1cc(O)c2c(c1)C(=O)c1cc(C)cc(O)c1C2=O | HK-2 | MTT | 24 h | > 500 µM
COc1ccc(CCN(C)CCc2ccc(OC)c(OC)c2)cc1OC | HN-6 |  | 72 h | > 20 µM
Cn1cc(C(=O)C(=O)NCCc2c[nH]c3ccccc23)c2ccccc21 | C4-2 | MTT |  | > 100 µM
O=C(CNC(=O)c1cccc2ccccc12)Nc1ccccc1Oc1cccc(O)c1 | SK-N-DZ |  |  | 0.539 µM
CCN(CC)CCCCNc1ncc2cc(-c3cc(OC)cc(OC)c3)c(NC(=O)NC(C)(C)C)nc2n1 | RT-112 | MTT | 5 days | 0.015 µM
Nc1ccn([C@@H]2O[C@H](CO)[C@@H](O)C2(F)F)c(=O)n1 | Panc 02.03 | MTT | 72 h | 0.38 µM
O=C(CNC(=O)c1cccc2ccccc12)Nc1ccccc1Oc1ccccc1 | SK-N-DZ |  |  | 0.237 µM
CC(C)=CCC[C@](C)(O)[C@H]1CC[C@]2(C)[C@@H]1[C@H](O)C[C@@H]1[C@@]3(C)CC[C@H](O[C@@H]4O[C@H](CO)[C@@H](O)[C@H](O)[C@H]4O[C@@H]4O[C@H](CO)[C@@H](O)[C@H](O)[C@H]4O)C(C)(C)[C@@H]3CC[C@]12C | BEAS-2B | MTT | 72 h | > 100 µM
COc1cccc2c1C(=O)c1c(O)c3c(c(O)c1C2=O)C[C@@](O)(C(=O)CO)C[C@@H]3O[C@H]1C[C@H](N)[C@H](O)[C@H](C)O1 | KATO III | MTT | 48 h | 0.71 µg/mL

Compound | cell line | test | conditions | IC50
CCN1CCN(c2ccc(Nc3cc(N(C)C(=O)Nc4c(Cl)c(OC)cc(OC)c4Cl)ncn3)cc2)CC1 | RT-112 | ATP luminescence | 96 h | 0.0117 µM
COc1cc([C@@H]2c3cc4c(cc3[C@@H](O[C@@H]3O[C@@H]5CO[C@@H](C)O[C@H]5[C@H](O)[C@H]3O)[C@H]3COC(=O)[C@H]23)OCO4)cc(OC)c1O | BEAS-2B |  |  | 11.2 µM
CC(C)(C)C1=CC(=NNC(=O)C2CCCCC2)C=C(C(C)(C)C)C1=O | human Fibroblast | resazurin | 24 h | > 100 µM
Nc1ccc(Cl)c[n+]1[Pt-2]([Cl])([Cl])[n+]1cc(Cl)ccc1N | BEAS-2B | MTT | 24 h | 10.3 µM
N=C(N)c1ccc(N=Nc2c(O)ccc3cc(O)ccc23)cc1 | MDA-MB-468 | MTT |  | 20 µM
CC1(C)CC[C@]2(C(=O)O)CC[C@]3(C)C(=CC[C@@H]4[C@@]5(C)CC[C@H](O)C(C)(C)[C@@H]5CC[C@]43C)[C@@H]2C1 | SGC-7901 | MTT | 48 h | 52.7 µM
O=C1Nc2ccc(Cl)cc2[C@@](C#CC2CC2)(C(F)(F)F)O1 | HN-6 |  | 72 h | 18.7 µM
CCOc1ccc(C(=O)NN=C2C=C(C(C)(C)C)C(=O)C(C(C)(C)C)=C2)cc1 | human Fibroblast | resazurin | 24 h | > 100 µM
CC(C)C[C@H](NC(=O)[C@H](Cc1ccccc1)NC(=O)c1cnccn1)B(O)O | RERF-LC-Ad2 | ATP luminescence |  | 0.022 µM
CCN1C(=O)N(c2c(F)c(OC)cc(OC)c2F)Cc2cnc3[nH]c(CN4CCOCC4)cc3c21 | KATO III | ATP luminescence | 96 h | 0.00148 µM
CC(=O)CC(c1ccccc1)c1c(O)c2ccccc2oc1=O (centres unmarked) | HN-6 |  | 72 h | > 20 µM
CCCCCCNC(=O)n1cc(F)c(=O)[nH]c1=O | C6 | MTT | 72 h | 7 µM
O=C(O)c1cc(O)c2c(c1)C(=O)c1cccc(O[C@@H]3O[C@H](CO)[C@@H](O)[C@H](O)[C@H]3O)c1C2=O | HK-2 | MTT | 24 h | > 500 µM
CCN(CC)CCNC(=O)COc1ccc(OC)cc1 | HN-6 |  | 72 h | > 20 µM
O=C(NCCc1c[nH]c2ccccc12)C(=O)c1c[nH]c2ccc(F)cc12 | C4-2 | MTT |  | > 100 µM
COc1nc(OCc2cccc(-c3ccccc3)c2C)ccc1CNCCNC(C)=O | HK-2 | MTT |  | 1.9 µM
Nc1nc(Nc2ccccc2)nc2c1ncn2[C@@H]1O[C@H](CO)[C@@H](O)[C@H]1O | HN-6 |  | 72 h | > 20 µM
COc1cc(Nc2nccc(-c3cnn4nc(OC)ccc34)n2)cc(C(F)(F)F)c1 | A2058 | ATP luminescence |  | 0.19 µM
C=C(C)C(=O)Nc1ccc(-c2c(-c3ccc(Oc4nccc(C)n4)c(F)c3)c3c(N)ncnc3n2C)cc1 | RT-112 | ATP luminescence | 96 h | 0.212 µM
